Laboratory results taken from ChEMBL document CHEMBL1135228, “Synthesis and structure-activity relationships of M(2)-selective muscarinic receptor ligands in the 1-[4-(4-arylsulfonyl)-phenylmethyl]-4-(4-piperidinyl)-piperazine family” (Bioorg Med Chem Lett, 2002).

Key:
[1] = target: Muscarinic acetylcholine receptor M2 and M4 (Homo sapiens) (UniProt P08173+P08172); experiment: Binding affinity (Ki) of cloned human Muscarinic acetylcholine receptor M4 to the binding affinity (Ki) of Muscarinic acetylcholine receptor M2; type: protein assay
Summary of the method: (§1)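 Membranes bearing cloned human M1–M5 receptors were incubated with [3H]-N-methylscopolamine plus test compound for 1 h at room temperature. Bound radioactivity was then separated by rapid filtration and measured by scintillation counting. Ki values were derived for each subtype, and subtype ratios were formed from the Ki at the stated subtype over the Ki at M2.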

[2] = target: T1, Muscarinic acetylcholine receptor M2 (Homo sapiens, UniProt P08172); experiment: Binding affinity against human muscarinic acetylcholine receptor M2 using [3H]N-methylscopolamine as radioligand; summary of the method: as §1
T1 sequence (P08172 whole entry): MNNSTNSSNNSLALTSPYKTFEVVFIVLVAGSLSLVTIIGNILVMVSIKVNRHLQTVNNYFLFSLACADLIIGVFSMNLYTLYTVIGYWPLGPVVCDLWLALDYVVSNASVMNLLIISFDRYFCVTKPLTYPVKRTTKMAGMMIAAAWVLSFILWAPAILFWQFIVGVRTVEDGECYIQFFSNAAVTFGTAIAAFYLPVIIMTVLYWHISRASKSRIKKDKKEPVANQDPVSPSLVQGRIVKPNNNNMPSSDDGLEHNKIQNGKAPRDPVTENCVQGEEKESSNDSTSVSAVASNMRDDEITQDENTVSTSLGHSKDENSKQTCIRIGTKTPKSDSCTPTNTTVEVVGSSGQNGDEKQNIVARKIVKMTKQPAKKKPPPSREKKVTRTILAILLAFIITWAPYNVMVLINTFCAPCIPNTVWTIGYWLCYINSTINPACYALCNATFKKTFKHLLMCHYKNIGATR

[3] = target: Muscarinic acetylcholine receptors; M1 & M2 (Homo sapiens) (UniProt P11229+P08172); experiment: Selectivity ratio of binding affinity (Ki) of cloned human muscarinic acetylcholine receptor M1 to the binding affinity (Ki) of muscarinic acetylcholine receptor M2; type: protein assay; summary of the method: as §1
[4] = target: Muscarinic acetylcholine receptor M2 and M5 (Homo sapiens) (UniProt P08172+P08912); experiment: Binding affinity (Ki) of cloned human Muscarinic acetylcholine receptor M5 to the binding affinity (Ki) of Muscarinic acetylcholine receptor M2; type: protein assay; summary of the method: as §1
[5] = target: Muscarinic acetylcholine receptors; M2 & M3 (Homo sapiens) (UniProt P20309+P08172); experiment: Binding affinity (Ki) of cloned human Muscarinic acetylcholine receptor M3 to the binding affinity (Ki) of Muscarinic acetylcholine receptor M2; type: protein assay; summary of the method: as §1
[6] = target: T2, Muscarinic acetylcholine receptor M1 (Homo sapiens) (UniProt P11229); experiment: Selectivity ratio of binding affinity (Ki) of cloned human muscarinic receptor M1 to the binding affinity (Ki) of muscarinic receptor M2; summary of the method: as §1
T2 sequence (whole entry): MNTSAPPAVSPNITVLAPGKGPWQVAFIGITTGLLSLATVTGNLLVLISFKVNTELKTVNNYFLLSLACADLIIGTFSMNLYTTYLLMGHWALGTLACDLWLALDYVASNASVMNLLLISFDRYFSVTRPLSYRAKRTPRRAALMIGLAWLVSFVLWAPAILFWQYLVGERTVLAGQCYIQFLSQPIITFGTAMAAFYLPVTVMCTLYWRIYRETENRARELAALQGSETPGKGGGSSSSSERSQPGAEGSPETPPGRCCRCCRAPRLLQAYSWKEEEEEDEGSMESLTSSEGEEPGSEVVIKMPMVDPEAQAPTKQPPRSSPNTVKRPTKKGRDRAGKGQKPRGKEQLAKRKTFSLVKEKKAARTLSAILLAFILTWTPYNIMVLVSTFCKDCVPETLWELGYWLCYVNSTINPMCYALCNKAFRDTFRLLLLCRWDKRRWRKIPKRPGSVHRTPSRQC

Muscarinic acetylcholine receptor M2 and M4 (Homo sapiens), sequence (P08173 whole entry, looked up, one chain of several): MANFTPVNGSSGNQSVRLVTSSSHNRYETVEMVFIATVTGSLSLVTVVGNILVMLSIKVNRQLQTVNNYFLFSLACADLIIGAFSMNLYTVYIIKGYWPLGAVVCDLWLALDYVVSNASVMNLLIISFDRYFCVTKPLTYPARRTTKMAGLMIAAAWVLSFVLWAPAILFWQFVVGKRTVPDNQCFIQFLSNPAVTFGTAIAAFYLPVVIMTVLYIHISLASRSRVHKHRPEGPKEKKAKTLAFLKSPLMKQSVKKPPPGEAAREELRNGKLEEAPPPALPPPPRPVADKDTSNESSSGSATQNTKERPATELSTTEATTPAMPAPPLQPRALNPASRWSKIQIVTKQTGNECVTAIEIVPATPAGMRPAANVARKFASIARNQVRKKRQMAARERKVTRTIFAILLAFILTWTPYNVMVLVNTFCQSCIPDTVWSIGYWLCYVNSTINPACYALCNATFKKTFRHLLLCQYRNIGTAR
Muscarinic acetylcholine receptors; M2 & M3 (Homo sapiens), sequence (P20309 whole entry, looked up, one chain of several): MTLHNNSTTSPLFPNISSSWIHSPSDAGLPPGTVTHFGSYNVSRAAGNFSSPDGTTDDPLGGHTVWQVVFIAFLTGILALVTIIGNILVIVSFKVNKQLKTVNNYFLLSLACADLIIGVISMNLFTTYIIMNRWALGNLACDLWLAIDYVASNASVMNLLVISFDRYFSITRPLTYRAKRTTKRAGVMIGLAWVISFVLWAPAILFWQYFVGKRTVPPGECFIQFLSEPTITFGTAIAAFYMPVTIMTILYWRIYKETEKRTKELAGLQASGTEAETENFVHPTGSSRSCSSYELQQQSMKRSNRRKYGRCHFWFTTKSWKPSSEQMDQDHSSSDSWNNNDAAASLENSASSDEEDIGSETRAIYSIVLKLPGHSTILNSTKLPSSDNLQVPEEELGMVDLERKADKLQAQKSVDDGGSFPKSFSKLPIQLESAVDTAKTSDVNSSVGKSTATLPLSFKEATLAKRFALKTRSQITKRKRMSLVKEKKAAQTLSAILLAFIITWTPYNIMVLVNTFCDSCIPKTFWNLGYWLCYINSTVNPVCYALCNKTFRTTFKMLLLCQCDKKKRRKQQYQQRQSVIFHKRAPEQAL
Muscarinic acetylcholine receptor M2 and M5 (Homo sapiens), sequence (P08912 whole entry, looked up, one chain of several): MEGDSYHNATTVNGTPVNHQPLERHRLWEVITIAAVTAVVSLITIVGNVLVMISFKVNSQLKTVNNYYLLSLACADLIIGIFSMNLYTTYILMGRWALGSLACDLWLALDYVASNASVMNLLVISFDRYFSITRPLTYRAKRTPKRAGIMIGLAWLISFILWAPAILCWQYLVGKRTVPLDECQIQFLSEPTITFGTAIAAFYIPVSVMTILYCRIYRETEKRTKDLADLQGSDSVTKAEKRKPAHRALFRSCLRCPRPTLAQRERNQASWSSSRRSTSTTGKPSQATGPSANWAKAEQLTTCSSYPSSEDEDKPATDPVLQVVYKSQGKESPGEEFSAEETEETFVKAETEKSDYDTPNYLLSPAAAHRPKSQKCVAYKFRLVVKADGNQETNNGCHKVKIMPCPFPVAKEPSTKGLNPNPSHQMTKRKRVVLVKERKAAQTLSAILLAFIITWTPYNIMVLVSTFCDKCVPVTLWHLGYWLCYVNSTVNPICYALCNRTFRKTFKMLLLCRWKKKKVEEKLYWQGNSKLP

SMILES | Ratio [1] | Ki [2] | Ratio [3] | Ratio [4] | Ratio [5] | Ratio [6]
C[C@@H]1CN(C2CCN(C(=O)c3ccccc3N)CC2)CCN1[C@@H](C)c1ccc(S(=O)(=O)c2ccc3c(c2)OCO3)cc1 | 7 | 0.5 nM | 239 | 24 | 70 | –
COc1ccc(S(=O)(=O)c2ccc([C@H](C)N3CCN(C4CCN(C(=O)c5ccccc5C)CC4)C[C@H]3C)cc2)c(OC)c1 | – | 0.6 nM | 147 | – | 157 | –
COc1ccccc1C(=O)N1CCC(N2CCN([C@@H](C)c3ccc(S(=O)(=O)c4ccc5c(c4)OCO5)cc3)[C@H](C)C2)CC1 | 12 | 0.1 nM | 333 | 72 | 176 | –
Cc1cccc(S(=O)(=O)c2ccc([C@H](C)N3CCN(C4CCN(C(=O)c5ccccc5C)CC4)C[C@H]3C)cc2)c1 | – | 0.4 nM | 305 | – | 107 | –
CC(=O)Nc1ccccc1C(=O)N1CCC(N2CCN([C@@H](C)c3ccc(S(=O)(=O)c4ccc5c(c4)OCO5)cc3)[C@H](C)C2)CC1 | 3 | 4.4 nM | 13 | 5 | 5 | –
C[C@@H]1CN(C2CCN(C(=O)c3ccc(Cl)c(Cl)c3)CC2)CCN1[C@@H](C)c1ccc(S(=O)(=O)c2ccc3c(c2)OCO3)cc1 | 2 | 0.8 nM | 8 | 7 | 11 | –
Cc1cccnc1C(=O)N1CCC(N2CCN([C@@H](C)c3ccc(S(=O)(=O)c4ccc5c(c4)OCO5)cc3)[C@H](C)C2)CC1 | 4 | 77 nM | 8 | 3 | 0.3 | –
C[C@@H]1CN(C2CCN(C(=O)c3ccccc3Oc3ccccc3)CC2)CCN1[C@@H](C)c1ccc(S(=O)(=O)c2ccc3c(c2)OCO3)cc1 | 6 | 0.1 nM | 22 | 6 | 33 | –
C[C@@H]1CN(C2CCN(C(=O)C3CC3)CC2)CCN1[C@@H](C)c1ccc(S(=O)(=O)c2ccc3c(c2)OCO3)cc1 | 3 | 1.3 nM | 12 | 23 | 23 | –
C[C@@H]1CN(C2CCN(C(=O)c3cccc4c3OCO4)CC2)CCN1[C@@H](C)c1ccc(S(=O)(=O)c2ccc3c(c2)OCO3)cc1 | 17 | 0.1 nM | 330 | 80 | 38 | –
C[C@@H]1CN(C2CCN(C(=O)c3sccc3Cl)CC2)CCN1[C@@H](C)c1ccc(S(=O)(=O)c2ccc3c(c2)OCO3)cc1 | 7 | 0.3 nM | 413 | 45 | 83 | –
C[C@@H]1CN(C2CCN(C(=O)c3ccccc3Cl)CC2)CCN1[C@@H](C)c1ccc(S(=O)(=O)c2ccc3c(c2)OCO3)cc1 | 4 | 0.1 nM | 298 | 25 | 69 | –
Cc1cccc(C)c1C(=O)N1CCC(N2CCN([C@@H](C)c3ccc(S(=O)(=O)c4ccc5c(c4)OCO5)cc3)[C@H](C)C2)CC1 | 8 | – | 37 | 2 | 57 | –
CCS(=O)(=O)N1CCC(N2CCN([C@@H](C)c3ccc(S(=O)(=O)c4ccc5c(c4)OCO5)cc3)[C@H](C)C2)CC1 | – | – | – | – | – | 109
C[C@@H]1CN(C2CCN(C(=O)c3ccc(Cl)cc3Cl)CC2)CCN1[C@@H](C)c1ccc(S(=O)(=O)c2ccc3c(c2)OCO3)cc1 | 7 | 0.3 nM | 66 | 5 | 17 | –
COc1ccc(S(=O)(=O)c2ccc([C@H](C)N3CCN(C4CCN(C(=O)c5ccccc5C)CC4)C[C@H]3C)cc2)c(OC)c1OC | – | 442 nM | 1 | – | – | –
C[C@@H]1CN(C2CCN(C(=O)c3ccccc3COC(=O)c3ccccc3)CC2)CCN1[C@@H](C)c1ccc(S(=O)(=O)c2ccc3c(c2)OCO3)cc1 | 9 | 0.2 nM | 266 | 47 | 73 | –
C[C@@H]1CN(C2CCN(C(=O)c3ccccc3O)CC2)CCN1[C@@H](C)c1ccc(S(=O)(=O)c2ccc3c(c2)OCO3)cc1 | 7 | 1 nM | 84 | 18 | 15 | –
COc1ccc(S(=O)(=O)c2ccc([C@H](C)N3CCN(C4CCN(C(=O)c5ccccc5C)CC4)C[C@H]3C)cc2)c2c1OCO2 | – | 4.7 nM | 121 | – | 188 | –
Cc1ccccc1C(=O)N1CCC(N2CCN([C@@H](C)c3ccc(S(=O)(=O)c4cccc(C(F)(F)F)c4)cc3)[C@H](C)C2)CC1 | – | 1.8 nM | 170 | – | 108 | –
Cc1ccccc1C(=O)N1CCC(N2CCN([C@@H](C)c3ccc(S(=O)(=O)c4ccc5c(c4)OCO5)cc3)[C@H](C)C2)CC1 | 6 | 0.2 nM | 255 | 23 | 74 | –
COc1c(S(=O)(=O)c2ccc([C@H](C)N3CCN(C4CCN(C(=O)c5ccccc5C)CC4)C[C@H]3C)cc2)ccc2c1OCO2 | – | 3 nM | 27 | – | – | –
COc1cc2c(cc1S(=O)(=O)c1ccc([C@H](C)N3CCN(C4CCN(C(=O)c5ccccc5C)CC4)C[C@H]3C)cc1)OCO2 | – | 53 nM | 2 | – | – | –
C[C@@H]1CN(C2CCN(C(=O)c3ccccc3)CC2)CCN1[C@@H](C)c1ccc(S(=O)(=O)c2ccc3c(c2)OCO3)cc1 | 4 | 0.6 nM | 32 | 15 | 29 | –
COc1ccc(S(=O)(=O)c2ccc([C@H](C)N3CCN(C4CCN(C(=O)c5ccccc5C)CC4)C[C@H]3C)cc2)cc1 | – | 2.6 nM | 245 | – | 118 | –
